# Bioassay records from PubChem.
# FN deposit inh: fibronectin deposition inhibition | AH1F fibroblasts, Alexa488-fibronectin deposition fluorescence, overnight | inhibition, % at 12.6 µM | 0.086% of 350,000 active;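 active = mean inhibition across replicates of 30% or more, regardless of how many single replicates reach that level; inconclusive = mean under 30% yet at least half of replicates reach 30%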;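 also: positive control wells lacked labelled fibronectin entirely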
#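 Assay system: AH1F fibroblasts / Quantity: 10000 cells per well / Medium: DMEM plus 2% serum, read in PBS / Reagent: labelled fibronectin 24 nM / Dosing: single dose, pinned / Times: 1 h cell attachment, overnight exposure to compound and label / Signal: fluorescence, ex 485 nm, em 525 nm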
# FGF22 binding: binders of recombinant human FGF22 by thermal shift; Q9HCT0; SYPRO orange fluorescence; percent of sucrose octasulfate shift, DMSO zero; activity (Tm shift, normalised), % at 9.99 µM; 1.5% of 340,000 active; AID 651658;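 active = mean Tm shift, scaled 0 neutral to 100 positive control, at about 1.3% or above, every replicate too, limit read from the data; inconclusive = no clear call, values can overlap the other calls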
# Target sequence (Q9HCT0 whole entry, looked up): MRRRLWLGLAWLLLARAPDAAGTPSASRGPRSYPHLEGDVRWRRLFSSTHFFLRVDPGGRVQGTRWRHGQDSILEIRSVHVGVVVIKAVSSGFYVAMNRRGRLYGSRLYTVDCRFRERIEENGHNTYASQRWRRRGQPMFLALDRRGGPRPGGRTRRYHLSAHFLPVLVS
# XiGFP reactiv: X-chromosome reactivation activator; 0.055% of 360,000 active; activation, % at 7.58 µM; XiGFP mouse fibroblasts, % GFP-positive cells imaging, 3 d; cells co-treated with 5-aza-dC sensitizer; scaled so ellipticine positive control = 100%;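 active = mean normalized replicate activation at least 10% and every replicate at or above 10%; inconclusive = only one of the two criteria met; inactive = mean below 10% and not all replicates reach 10%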;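 also: 0% = median of on-plate neutral control wells and 100% = ellipticine 6 µM median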
#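 System: 68-5-11 XiGFP fibroblast line | Buffer or medium: DMEM containing 5-aza-dC | Compound: Single point | Times: Compounds 3 days, fix/stain 15 min at room temperature | Benchmarks: Positive control ellipticine, 6 µM final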
# SIRT5 inh: blocks human SIRT5 desuccinylation of peptide; Purified SirT5, succinyl-peptide AMC, trypsin-coupled fluorescence; inhibition, % at 15 µM; AID 652115; Q9NXA8; 1.1% of 330,000 active; in the data active = inhibition above about 15%; inconclusive = no clear call, values can overlap the other calls
# DENV2 CPE: inhibitors of DENV2 cytopathic effect | DENV2-infected cells, cytopathic effect rescue, plate reader | CPE inhibition, % at 9.99 µM | 1.7% of 350,000 active | AID 651640; in the data active = CPE inhibition above about 20%, passing the limit was not always enough; inconclusive = no clear call, values can overlap the other calls; tested in BHK-21 cells;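 also: 0% = median of neutral control wells and 100% = median of positive control wells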
# ARNT-TACC3 inh: ARNT/TACC3 interaction disruption. inhibition, % at 9.99 µM. 0.66% of 390,000 active. Q9Y6A5. AlphaScreen His-ARNT PAS-B/GST-TACC3 binding, luminescence; TACC3 fragment carries E629A point mutation. AID 623870;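 active = mean inhibition of replicates at least 50% and at least half of replicates each reaching 50%; inconclusive = half or more replicates reach 50% but mean below 50%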;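 also: 0% = complete ARNT plus TACC3 wells and 100% = ARNT alone without TACC3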
# Numbers without * were called inactive; ? = inconclusive; / = no result given. A selection: hits, their analogues and other compounds. The true share with any hit is near 3.8%.
SMILES,FN deposit inh,FGF22 binding,XiGFP reactiv,SIRT5 inh,DENV2 CPE,ARNT-TACC3 inh
COCc1[nH][nH]c(=O)c1/C=N/N1CCOCC1,6,44*,0,0,-5,-5
O=C(C[C@@H]1C[C@H]2c3cc(NC(=O)C4CCC4)ccc3O[C@H]2[C@H](CO)O1)NCCN1CCCCC1,-1,0,0,3,26*,-1
Cc1[nH][nH]c(=O)c1C(c1cc2c(cc1Br)OCO2)c1c(C)[nH][nH]c1=O,4,0,0,-2,3,2
COC(=O)c1nc(Cl)c(Cl)c(N)c1Cl,4,0,0,17*,4,-1
N#CCCN(C(=O)CN1c2cccc3cccc(c23)S1(=O)=O)c1ccccc1,0,43*,0,/,-3,-3
Cc1noc(C)c1NC(=O)Nc1cccc2c1O[C@H](CN(C)C)[C@H](C)CN([C@@H](C)CO)C2=O,/,0,-1,1,2,-5
C[C@H]1CN([C@@H](C)CO)C(=O)c2cccc(NC(=O)c3nc4ccccc4s3)c2O[C@@H]1CN(C)Cc1ccc(-c2ccccc2)cc1,/,0,0,2,4,10
CCOc1c(N2CC(C)OC(C)C2)c(=O)c1=O (configuration not stated),-3,0,0,-5,-6,-7
CCCOc1ccc(Cc2nn3c(=O)/c(=C/c4ccco4)sc3nc2=O)cc1,-12,/,/,/,/,32*
C[C@H](CO)N1C[C@H](C)[C@@H](CN(C)C)Oc2ncc(/C=C/c3ccccc3)cc2C1=O,6,0,-1,-10,4,-2
[O-]/[N+](=C\c1ccc(OC(F)F)cc1)c1ccccc1,/,/,/,/,/,-1
CC(CCc1ccccc1)NC(=O)COC(=O)C12CC3CC(CC(Br)(C3)C1)C2 (configuration not stated),/,/,0,/,/,/
CN(NC1OC(=O)c2ccccc21)c1c([N+](=O)[O-])cc(C(F)(F)F)cc1[N+](=O)[O-] (configuration not stated),6,-1,0,-4,-2,1
CNC(=O)C[C@@H]1CC[C@@H]2[C@@H](COc3ccc(NC(=O)c4cccs4)cc3C(=O)N2C)O1,1,0,0,/,4,-3
CCOC(=O)/C(=C/C=C1\Sc2ccccc2N1CC)C(C)=O,/,/,/,/,/,2
O=[N+]([O-])c1cccc(COc2cccc(CN3CCCCC3)c2)c1,5,43*,0,/,5,4
Cc1ccc([N+](=O)[O-])cc1S(=O)(=O)N1CCN(C)CC1,-3,0,0,-3,-3,-5
O=C(c1cccnc1)N1C[C@@H]2[C@H](c3ccccc31)[C@@H](CO)N2CC1CCCCC1,/,-1,0,3,-6,-2
CN(C)S(=O)(=O)n1cc(/C=C(\NC(=O)c2ccccc2Cl)C(=O)NCCCn2ccnc2)c2ccccc21,6,0,0,19*,-6,-3
Cc1noc(C)c1NC(=O)N(C)C[C@H]1Oc2ccc(NC(=O)Cc3ccccc3)cc2CC(=O)N([C@@H](C)CO)C[C@H]1C,-1,/,-1,-8,54*,2
CCCNC(=O)C[C@H]1CC[C@H]2[C@@H](COC[C@@H](O)CN2S(=O)(=O)c2ccccc2F)O1,-5,0,0,-7,8,11
CC1(C)CC[C@]2(C(=O)O[C@@H]3O[C@H](CO)[C@@H](O)[C@H](O)[C@H]3O)CC[C@]3(C)C(=CCC4[C@@]5(C)CC[C@H](O[C@@H]6O[C@H](C(=O)O)[C@@H](O[C@H]7OC[C@@H](O)[C@@H](O)[C@@H]7O)[C@H](O)[C@H]6O)C(C)(C)C5CC[C@]43C)[C@@H]2C1 (some centres not stated),-7,0,0,/,81*,-13
Cc1c(Cl)cnn1CC(=O)NC1C(=O)N2C(C(=O)O)=C(CSc3nnnn3C)CSC12 (configuration not stated),-5,43*,0,-3,8,-1
CC1=CC(=O)C(C(C)C)=C/C1=N/OS(=O)(=O)c1ccccc1,33*,-1,0,-3,-1,19
CC(C)CC#Cc1ccc2c(c1)O[C@H](CN(C)Cc1cccnc1)[C@@H](C)CN([C@@H](C)CO)S2(=O)=O,-18,/,0,18*,/,/
